According to ChEMBL document CHEMBL1152770, “Inhibitors of hepatitis C virus polymerase: synthesis and biological characterization of unsymmetrical dialkyl-hydroxynaphthalenoyl-benzothiadiazines” (J Med Chem, 2009):

Legend:
Type in all cases: ADME, organism-based
Set-up in all cases: dose 5 mg/kg, route oral
[1] = Drug level in rat liver at 5 mg/kg, po after 6 hrs; conditions: read-out: Drug uptake
In short: (§1)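 Rats dosed orally at 5 mg/kg, four groups, sacrificed at 6 and 12 h. Plasma and liver homogenate extracted by acetonitrile protein precipitation with internal standard and quantified by LC-MS (negative-ion MRM). Liver/plasma ratio taken from the two concentrations.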

[2] = Ratio of drug level in liver to plasma in rat at 5 mg/kg, po after 12 hrs; in short: as §1
[3] = Drug level in rat liver at 5 mg/kg, po after 12 hrs; conditions: read-out: Drug uptake; in short: as §1
[4] = Plasma concentration in rat at 5 mg/kg, po after 6 hrs
In short: (§2)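 Vehicle DMSO:PEG400 (10:90, v/v). Dosing at 5 mg/kg in rat and monkey; dog 5 mg/kg or 2.5 mg/kg. Protein precipitation with acetonitrile, then LC-MS/MS in negative-ion MRM (m/z 516.2→437.0) against spiked standards with internal standard.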

[5] = Ratio of drug level in liver to plasma in rat at 5 mg/kg, po after 6 hrs; in short: as §1
[6] = Plasma concentration in rat at 5 mg/kg, po after 12 hrs; in short: as §2

CC(C)CC[C@@]1(C)C(=O)C(C2=NS(=O)(=O)c3cc(NS(C)(=O)=O)ccc3N2)=C(O)c2ccccc21 showed a concentration at 6 h [1] of 3800 ng/g, a Kp at 12 h [2] of 20 and a concentration at 12 h [3] of 1430 ng/g. It also gave a concentration at 6 h [4] of 0.445 µM, a Kp at 6 h [5] of 17 and a concentration at 12 h [6] of 0.135 µM.
